Usually IC50 stands for the concentration at which inhibition is half-maximal.

The results in this text go back to ChEMBL document CHEMBL4602675, “The Marine Natural Product Manzamine A Inhibits Cervical Cancer by Targeting the SIX1 Protein” (J Nat Prod, 2020).

The test system of experiment [1] is C-33-A. The experiment is described as follows: Cell cycle arrest in human C33A cells assessed as accumulation at G2/M phase at 4 uM after 48 hrs by propidium iodide staining based flow cytometric analysis (reference value: 26.7%). Type of experiment: functional. The gist of the method: (§1)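 Cells in DMEM/10% FBS at 37 °C, 5% CO2 were given 4 μM for 24, 48 or 72 h, with DMSO as control. After trypsinization they were fixed in chilled 70% ethanol on ice for 30 min, treated with RNase A (1 mg/mL) for 30 min at room temperature, and stained with PI (20 μg/mL). At least 10 000 events were read by flow cytometry to give sub-G1, G0/G1, S and G2/M fractions; mean ± SEM.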
(In general: In flow cytometry, cells or beads pass a laser one at a time.)

The subject of experiment [2] is Ca-Ski. Nature of the experiment: Induction of apoptosis in human CaSki cells assessed as early apoptotic cells at 4 uM after 48 hrs by Annexin V-FITC/PI double staining based flow cytometric analysis (reference value: 4.4%). Type of experiment: functional.
The test system of experiment [3] is HeLa. Nature of the experiment: Induction of apoptosis in human HeLa cells assessed as viable cells at 4 uM after 48 hrs by Annexin V-FITC/PI double staining based flow cytometric analysis (reference value: 80.7%). Type of experiment: functional. Particulars: read-out: Activity.
The subject of experiment [4] is HeLa. The experiment is described as follows: Cell cycle arrest in human HeLa cells assessed as accumulation at G0/G1 phase at 4 uM after 24 hrs by propidium iodide staining based flow cytometric analysis (reference value: 69.4%). Type of experiment: functional. In short, it runs like this:
as §1

Experiment [5] has as its system HeLa. The experiment is described as follows: Cell cycle arrest in human HeLa cells assessed as accumulation at G2/M phase at 4 uM after 48 hrs by propidium iodide staining based flow cytometric analysis (reference value: 16.2%). Type of experiment: functional.
The test system of experiment [6] is C-33-A. Nature of the experiment: Cell cycle arrest in human C33A cells assessed as accumulation at Sub G1 phase at 4 uM after 48 hrs by propidium iodide staining based flow cytometric analysis (reference value: 0.8%). Type of experiment: functional. In short, it runs like this:
as §1

In experiment [7] the test system is Ca-Ski. Nature of the experiment: Antiproliferative activity against human CaSki cells assessed as reduction in cell viability after 24 hrs by CellTiter-Glo assay. Type of experiment: functional, cell-based. In short, it runs like this:
(§2)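 ATP-based luminescent viability readout. Cells were grown in DMEM with 10% FBS, 2 mM L-glutamine and penicillin-streptomycin at 37 °C, 5% CO2. 2 × 10^4 cells/well were seeded, then exposed the next day to 0–40 μM for 24, 48 or 72 h. % viability = 100 × treated/control. IC50 was fitted from a sigmoid dose-response curve. Run at least three times in quadruplicate; mean ± SEM.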
On the technique in general: ATP-based viability assays read luminescence as a measure of living cells.

For experiment [8], the system named is SiHa. The experiment is described as follows: Cell cycle arrest in human SiHa cells assessed as accumulation at G0/G1 phase at 4 uM after 48 hrs by propidium iodide staining based flow cytometric analysis (reference value: 72.7%). Type of experiment: functional. In short, it runs like this: as §1
Experiment [9] deals with Ca-Ski. Nature of the experiment: Cell cycle arrest in human CaSki cells assessed as accumulation at G2/M phase at 4 uM after 48 hrs by propidium iodide staining based flow cytometric analysis (reference value: 29.5%). Type of experiment: functional. In short, it runs like this:
as §1

Experiment [10] has as its target T1, Homeobox protein SIX1 (Homo sapiens) (UniProt Q15475).
T1 sequence (whole entry): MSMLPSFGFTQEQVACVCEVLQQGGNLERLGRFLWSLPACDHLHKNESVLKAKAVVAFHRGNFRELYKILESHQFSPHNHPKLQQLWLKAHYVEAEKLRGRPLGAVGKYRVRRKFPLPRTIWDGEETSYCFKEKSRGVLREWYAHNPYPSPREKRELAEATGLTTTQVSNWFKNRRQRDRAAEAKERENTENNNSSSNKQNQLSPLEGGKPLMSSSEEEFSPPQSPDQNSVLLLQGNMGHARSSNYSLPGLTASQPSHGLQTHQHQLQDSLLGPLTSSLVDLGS
The experiment is described as follows: Inhibition of SIX1 in human SiHa cells at 2 to 4 uM after 48 hrs by Western blot analysis. Type of experiment: cell-based. In short, it runs like this:
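SiHa cells in DMEM with 10% FBS were seeded at 1 × 10^6 per 100 mm dish and treated the next day at 2 or 4 μM for 48 h. Lysis was in RIPA buffer with protease inhibitors. Equal protein was run on SDS-PAGE and transferred to PVDF, blocked in 5% milk/TBST, probed with anti-SIX1 (1:500) then HRP secondary (1:2000), and detected by chemiluminescence.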

Experiment [11] deals with SiHa. The experiment is described as follows: Cell cycle arrest in human SiHa cells assessed as decrease in accumulation at S phase at 4 uM incubated up to 72 hrs by propidium iodide staining based flow cytometric analysis. Type of experiment: functional. The gist of the method:
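Cells in DMEM with 10% FBS, 2 mM L-glutamine, pen-strep, 37 °C, 5% CO2; seeded and left overnight, then treated at 4 μM with DMSO as control. Harvested by trypsin at 24, 48 or 72 h, fixed in chilled 70% ethanol 30 min on ice, RNase A (1 mg/mL) 30 min at room temperature, PI (20 μg/mL). Flow cytometry, ≥10 000 events, G0/G1, S, G2/M fractions; mean ± SEM.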

Experiment [12] has as its system Ca-Ski. The experiment is described as follows: Cell cycle arrest in human CaSki cells assessed as accumulation at G2/M phase at 4 uM after 24 hrs by propidium iodide staining based flow cytometric analysis (reference value: 27.4%). Type of experiment: functional. In short, it runs like this: as §1
The test system of experiment [13] is SiHa. Nature of the experiment: Antiproliferative activity against human SiHa cells assessed as reduction in cell viability after 72 hrs by CellTiter-Glo assay. Type of experiment: functional, cell-based. In short, it runs like this: as §2
The test system of experiment [14] is Ca-Ski. The experiment is described as follows: Induction of apoptosis in human CaSki cells assessed as apoptotic cells at 4 uM after 48 hrs by Annexin V-FITC/PI double staining based flow cytometric analysis (reference value: […]). Type of experiment: functional.
Experiment [15] relates to SiHa. Nature of the experiment: Antiproliferative activity against human SiHa cells assessed as reduction in cell viability after 24 hrs by CellTiter-Glo assay. Type of experiment: functional, cell-based. In short, it runs like this:
as §2

Experiment [16] concerns Ca-Ski. Nature of the experiment: Cell cycle arrest in human CaSki cells assessed as increase in accumulation at G0/G1 phase at 4 uM incubated for 24 hrs by propidium iodide staining based flow cytometric analysis. Type of experiment: functional. The gist of the method: as §1
Experiment [17] concerns HeLa. The experiment is described as follows: Induction of apoptosis in human HeLa cells assessed as viable cells at 4 uM after 24 hrs by Annexin V-FITC/PI double staining based flow cytometric analysis (reference value: 85.2%). Type of experiment: functional. The following applies: read-out: Activity.
Experiment [18] deals with HeLa. Nature of the experiment: Cell cycle arrest in human HeLa cells assessed as accumulation at Sub G1 phase at 4 uM after 24 hrs by propidium iodide staining based flow cytometric analysis (reference value: 2.2%). Type of experiment: functional. In short, it runs like this:
as §1

In experiment [19] the test system is Ca-Ski. The experiment is described as follows: Induction of apoptosis in human CaSki cells assessed as viable cells at 4 uM after 48 hrs by Annexin V-FITC/PI double staining based flow cytometric analysis (reference value: 81.6%). Type of experiment: functional. The following applies: read-out: Activity.
In experiment [20] the test system is C-33-A. The experiment is described as follows: Cell cycle arrest in human C33A cells assessed as accumulation at G0/G1 phase at 4 uM after 24 hrs by propidium iodide staining based flow cytometric analysis (reference value: 58.4%). Type of experiment: functional. The gist of the method: as §1
Experiment [21] has as its system C-33-A. The experiment is described as follows: Antiproliferative activity against human C33A cells assessed as reduction in cell viability after 48 hrs by CellTiter-Glo assay. Type of experiment: functional, cell-based. The gist of the method:
as §2

Experiment [22] relates to Ca-Ski. Nature of the experiment: Antiproliferative activity against human CaSki cells assessed as reduction in cell viability after 48 hrs by CellTiter-Glo assay. Type of experiment: functional, cell-based. The gist of the method: as §2

The structures appear in SMILES notation. Activity calls are given as the source filed them. No cut-off for these calls is given here.

With `O[C@]12C=C(c3nccc4c3[nH]c3ccccc34)[C@@H]3CCN(CCCC/C=C\CC1)C[C@@]31C[C@@H]3/C=C\CCCCN3[C@H]12` [MANZAMINE A], the Activity in the experiment on C-33-A [1] is 18.3%; in the experiment on Ca-Ski [2], 13.4%; with HeLa [4], 74.7%; in the experiment with HeLa [5], 20.8%; with C-33-A [6], 19.2%; in the experiment with SiHa [8], 86.4%. The Activity is on record as 10.1% with Ca-Ski [9]; 15.2% in the experiment with Ca-Ski [12]; 23.2% with Ca-Ski [14]; 2.1% with HeLa [18]; 58.5% with C-33-A [20]. Besides, the viability at 4 µM came out at 24.1% in the experiment on HeLa [3], 81.7% in the experiment on HeLa [17] and 76.9% in the experiment with Ca-Ski [19]. The IC50 is 33.6 µM in the experiment on Ca-Ski [7]; 4.1 µM in the experiment on SiHa [13]; 19.9 µM in the experiment on SiHa [15]; 2.1 µM with C-33-A [21]; 19.9 µM in the experiment with Ca-Ski [22]. Moreover, in experiment [10], the inhibition result was “Active”. Further, the result in the experiment with SiHa [11] was Active. Further, in the experiment on Ca-Ski [16], the “fold change (FC)” value is 1.4.
